Measured values published in PubChem BioAssay.
Activity calls are given as the source filed them.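 How the source made its calls, unless noted: active means potentiation averaged over duplicate wells exceeding buffer-only control mean by more than 3 SD; inactive means the rest.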

How the values were obtained:
[1] = nonspecific flux increase, KCNQ1-free cells – parental CHO cells, counter-screen for KCNQ1 potentiator project (AID 493006;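 active means duplicate-averaged activation above buffer control mean plus 5 SD of those controls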); conditions: parental CHO-K1 cells, FluxOR thallium flux, at 10 µM; active compounds read high
In short: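 Assay system: Untransfected host CHO-K1 cells with FluxOR thallium dye | Probe or stimulus: Potassium/thallium depolarization pulse | Schedule: Overnight 37 °C plating, 90 min RT dye, 20 min compound | Detection: Kinetic thallium-flux fluorescence | Read-out: Max-minus-min fluorescence over baseline, percent of buffer-to-R-L3 span | Benchmarks: Low control buffer, high control R-L3 activator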

[2] = target: Potassium voltage-gated channel subfamily KQT member 1 (Homo sapiens) (UniProt P51787); test: enhancement of KCNQ1 channel thallium flux – FluxOR thallium flux, CHO cells, duplicates, confirmation (AID 493007); conditions: KCNQ1 cell line, FluxOR thallium flux fluorescence, at 10 µM; active compounds read high, % of reference activator effect, buffer zero;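 on outcome: cells depolarized by a potassium plus thallium sulfate stimulus after compound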
In short: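 Material: KCNQ1-expressing CHO cell line; Incubation: FluxOR dye loading 90 min, compound exposure 20 min, room temperature; Detection: FluxOR Tl+ flux fluorescence, 10 s baseline plus 110 s recording; Read-out: percent activation between buffer and R-L3 responses; Control set: buffer-only wells as 0% and R-L3 activator as 100%; Replication: duplicate wells per compound.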

[3] = target: Potassium voltage-gated channel subfamily KQT member 2 (Rattus norvegicus) (UniProt O88943); test: KCNQ2 thallium flux enhancement – KCNQ2-CHO-K1 cells, selectivity assay for KCNQ1 potentiator project (AID 493009;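 active means mean duplicate potentiation above the buffer control mean plus 5 SD of buffer wells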;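 further: assay conditions were tuned for KCNQ1 rather than KCNQ2 modulators; signal is max minus min fluorescence divided by baseline after thallium stimulus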); conditions: FluxOR thallium flux fluorescence, at 10 µM; active compounds read high, scaled: buffer 0, activator control 100
[4] = target: Potassium voltage-gated channel subfamily KQT member 1 (Homo sapiens) (UniProt P51787); test: KCNQ1 activators by electrophysiology – IonWorks patch clamp, KCNQ1-CHO cells, orthogonal assay for KCNQ1 potentiator project, confirmation (AID 493184;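 active means current rise at least 3 SD above the untreated control mean in each of two repeat wells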); conditions: automated patch clamp current, at 10 µM; active compounds read high
In short: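 assay system = KCNQ1-expressing CHO cells | medium = external bath solution at pH 7.4 | probe or stimulus = 2,000 ms depolarization, -90 to +40 mV | compound dosing = 10 µM final, single point | measured by = automated voltage clamp, amphotericin B perforated patch | measure = percent current increase versus pre-compound level | replication = duplicates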

[5] = target: Potassium voltage-gated channel subfamily E member 1 (Homo sapiens) + Potassium voltage-gated channel subfamily KQT member 1 (Homo sapiens) (UniProt P15382+P51787); test: KCNQ1-E1 channel activation – thallium flux, CHO-K1 KCNQ1/E1 cells, selectivity assay for KCNQ1 potentiator project, confirmation (AID 493186;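 active means mean duplicate activation above the buffer control mean plus 5 SD of those controls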); conditions: FluxOR thallium flux, at 10 µM; active compounds read high
In short: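 Test system – CHO-K1 cells with KCNQ1/E1 · Measured by – FluxOR Tl+ flux fluorescence, kinetic read · Controls – buffer low control, R-L3 high control · Times – dye 90 min, compound 20 min, room temperature · Replication – duplicate wells per compound · Doses – one test concentration · Evaluation – fluorescence rise relative to baseline, as percent of R-L3 response above buffer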

Sequence of Potassium voltage-gated channel subfamily KQT member 1 (Homo sapiens) (P51787 whole entry, looked up): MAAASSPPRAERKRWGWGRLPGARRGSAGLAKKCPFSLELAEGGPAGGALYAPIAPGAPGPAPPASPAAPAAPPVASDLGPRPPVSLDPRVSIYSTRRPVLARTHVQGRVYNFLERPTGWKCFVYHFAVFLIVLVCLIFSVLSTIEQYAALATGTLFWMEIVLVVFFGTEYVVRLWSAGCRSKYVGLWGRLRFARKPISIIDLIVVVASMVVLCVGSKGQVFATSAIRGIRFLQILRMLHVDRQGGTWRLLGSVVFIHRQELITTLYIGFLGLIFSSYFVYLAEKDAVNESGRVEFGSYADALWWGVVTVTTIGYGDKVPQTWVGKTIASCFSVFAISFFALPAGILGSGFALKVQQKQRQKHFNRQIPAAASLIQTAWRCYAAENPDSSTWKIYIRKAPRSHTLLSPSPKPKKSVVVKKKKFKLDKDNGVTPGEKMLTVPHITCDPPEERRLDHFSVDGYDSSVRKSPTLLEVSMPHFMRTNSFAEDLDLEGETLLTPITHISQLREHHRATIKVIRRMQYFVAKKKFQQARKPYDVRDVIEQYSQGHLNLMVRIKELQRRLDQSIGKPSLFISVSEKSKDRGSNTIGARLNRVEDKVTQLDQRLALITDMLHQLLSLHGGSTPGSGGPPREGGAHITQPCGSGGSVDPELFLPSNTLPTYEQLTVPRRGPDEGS
Sequence of Potassium voltage-gated channel subfamily E member 1 (Homo sapiens) + Potassium voltage-gated channel subfamily KQT member 1 (Homo sapiens) (P51787 whole entry, looked up): as the sequence (P51787 whole entry, looked up) above
Sequence of Potassium voltage-gated channel subfamily KQT member 2 (Rattus norvegicus) (O88943 whole entry, looked up): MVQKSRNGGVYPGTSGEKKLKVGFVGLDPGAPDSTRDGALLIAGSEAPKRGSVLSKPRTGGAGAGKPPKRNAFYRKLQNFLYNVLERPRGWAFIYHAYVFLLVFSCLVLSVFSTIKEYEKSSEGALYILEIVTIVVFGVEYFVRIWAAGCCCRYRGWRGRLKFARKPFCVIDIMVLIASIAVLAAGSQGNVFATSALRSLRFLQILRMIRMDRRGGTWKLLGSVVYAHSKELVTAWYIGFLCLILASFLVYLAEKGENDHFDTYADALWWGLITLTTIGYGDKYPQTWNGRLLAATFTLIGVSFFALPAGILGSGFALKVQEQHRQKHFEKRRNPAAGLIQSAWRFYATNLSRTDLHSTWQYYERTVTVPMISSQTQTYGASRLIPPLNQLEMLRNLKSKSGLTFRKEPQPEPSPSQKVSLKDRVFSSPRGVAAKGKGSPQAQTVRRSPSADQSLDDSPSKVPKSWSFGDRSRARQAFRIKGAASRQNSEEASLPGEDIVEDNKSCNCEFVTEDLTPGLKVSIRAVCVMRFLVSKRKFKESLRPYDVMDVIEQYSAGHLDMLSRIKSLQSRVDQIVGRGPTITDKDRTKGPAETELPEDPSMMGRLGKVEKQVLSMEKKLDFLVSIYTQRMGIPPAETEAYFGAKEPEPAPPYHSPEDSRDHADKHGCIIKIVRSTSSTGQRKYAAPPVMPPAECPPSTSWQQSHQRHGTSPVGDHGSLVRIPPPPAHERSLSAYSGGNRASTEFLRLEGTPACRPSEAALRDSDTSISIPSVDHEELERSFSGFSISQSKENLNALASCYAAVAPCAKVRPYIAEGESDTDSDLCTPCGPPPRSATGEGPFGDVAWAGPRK

Structure (SMILES)	outcome [1]	outcome [2]	outcome [3]	outcome [4]	outcome [5]	potentiation [2]	potentiation [3]	activation [5]
COc1ccc(OC)c(NC(=S)NC(=O)c2ccc(Br)o2)c1	inactive	inactive	inactive	inactive	inactive			
O=C(NC(=S)NCCC1=CCCCC1)c1ccccc1Br	inactive			inactive	inactive	47% (active)	186% (active)	
O=C(Nc1nnc(-c2ccccc2)o1)c1ccc(Cl)cc1	inactive		inactive	inactive		24% (active)		23.9% (active)
C/C(=N\Nc1cccc2cccnc12)c1ccc[nH]1	inactive		inactive	inactive	inactive	30% (active)		
COc1ccc(C(=O)NNC(=O)C(=O)NCc2ccccc2)cc1	inactive			inactive	inactive	29% (active)	144% (active)	
CC12CCC(C(=O)N(CSC(=S)N/N=C\c3ccccc3)C1=O)C2(C)C (stereo not given)	inactive		inactive	inactive	inactive	33.5% (active)		
O=C(NC(=S)Nc1cc(C(F)(F)F)ccc1Cl)c1ccccc1	inactive	inactive	inactive	inactive	inactive			
Cc1[nH]c(=S)c(C#N)c(C)c1Cc1ccc(Cl)cc1Cl	inactive	inactive	inactive	inactive	inactive			
CCCCn1c(=O)[nH]c(=O)c2c1nc(Cn1ncc(Cl)c(Cl)c1=O)n2CCC	inactive	inactive	inactive	inactive	inactive			
CCN(C(=O)c1cc2c(=O)[nH]c3ccc(C)cc3c2s1)c1ccccc1F	inactive		inactive	inactive	inactive	25% (active)		
S=c1[nH]c(-c2cccs2)cn1-c1ccccc1	inactive			inactive	inactive	26% (active)	151% (active)	
CC1=NOC(=O)/C1=C\c1ccc(-c2ccc(Cl)cc2Cl)o1	inactive	inactive	inactive	inactive	inactive			
O=C(Nc1ccc(N2CCCC(O)C2)cc1)c1snc2c(=O)[nH]cnc12 (stereo not given)	inactive	inactive	inactive	inactive	inactive			
C=CCNC(=S)Nc1nc2c(cc1C(=O)OCC)CCCC2	inactive		inactive	inactive	inactive	39% (active)		
Cc1ccc(S(=O)(=O)/N=C(\N)Nc2nc(C)c3ccccc3n2)cc1	inactive	inactive	inactive	inactive	inactive			
COC(=O)c1sc(NC(=S)NC(=O)c2cccc(C)c2)nc1C	inactive	inactive	inactive	inactive	inactive			
Cc1ccc(C2C(C#N)=C(N)OC3=C2C(=O)CC(C)(C)C3)s1 (stereo not given)	inactive	inactive	inactive	inactive	inactive			
COc1ccc(Cl)cc1C(=O)NNC(=S)NC(=O)c1cc(-c2ccccc2)nc2ccccc12	inactive	inactive	inactive	inactive	inactive			
S=C(N/N=C/c1cccc2ccccc12)Nc1cccc(Cl)c1	inactive		inactive	inactive	inactive	59.5% (active)		
O=C(Nc1nc2c(Br)cc(Br)cc2c(=O)s1)c1ccco1	inactive	inactive	inactive	inactive	inactive			

Structure (SMILES)	outcome [1]	outcome [2]	outcome [3]	outcome [4]	outcome [5]	potentiation [2]	potentiation [3]	activation [5]
Cc1ccsc1/C=N/Nc1nc2ccccc2s1	inactive	inactive	inactive	inactive	inactive			
Cc1nn(Cc2ccc(Cl)cc2)c(C)c1NC(=O)c1cc(-c2ccco2)on1	inactive	inactive	inactive	inactive	inactive			
O=C(N/N=C/c1ccc([N+](=O)[O-])o1)c1sc2ccccc2c1Cl	inactive	inactive	inactive	inactive	inactive			
CC(C)(C)NCC(O)CON=C1c2ccccc2-c2ccccc21 (stereo not given)	inactive	inactive	inactive	inactive				15.2% (active)
COc1cccc(C(=O)CC(=O)C(=O)Nc2ccc(C)cc2Cl)c1	inactive	inactive	inactive	inactive	inactive			
CCc1cc(C(=O)N2CCN(c3ccccn3)CC2)sc1C	inactive	inactive	inactive	inactive	inactive			
COc1cc(/C=N/Nc2nc(N3CCCC3)nc(N3CCCC3)n2)ccc1OCc1ccccc1F	inactive	inactive	inactive	inactive	inactive			
CCOC(=O)c1cc2c(C)n(-c3ccc(C)cc3)c(C)c2ccc1=O	inactive		inactive	inactive	inactive	19.5% (active)		
Cc1sc2ncnc(N3CCN(Cc4ccccc4)CC3)c2c1-c1ccccc1	inactive		inactive	inactive	inactive	184% (active)		
N#CC(c1ccccc1)c1ccc2c(C(F)(F)F)cc(C(F)(F)F)nc2n1 (stereo not given)	inactive		inactive	inactive	inactive	129% (active)		
COc1cc(OC)cc(-c2nnc(Nc3nc4c(F)cccc4s3)o2)c1	inactive	inactive	inactive	inactive	inactive			
COc1ccc(C(=O)/C=C/C(=O)N(CC(=O)NC2CCCCC2)Cc2ccccc2)c(O)c1	inactive		inactive	inactive	inactive	25% (active)		
COc1ccc(CCNC(=O)CCOc2cc(C)ccc2C)cc1OC	inactive	inactive	inactive	inactive	inactive			
c1ccc(CNc2nc3ccccc3[nH]2)cc1	inactive	inactive	inactive	inactive	inactive			
O=C(CCN1Cc2ccccc2C1)c1ccc2c(c1)OCCO2	inactive		inactive	inactive	inactive	45.5% (active)		
O=C(NC1(O)C(=O)c2ccccc2C1=O)c1ccc(C(F)(F)F)cc1	inactive	inactive		inactive	inactive		148% (active)	
Cc1ccc(/C(O)=C/C(=O)C(=O)NNC(=O)C(O)(c2ccccc2)c2ccccc2)cc1	inactive	inactive	inactive	inactive	inactive			
O=C(Nc1nnc(-c2ccco2)o1)c1ccc(Cl)cc1	inactive	inactive		inactive	inactive		148% (active)	
CN1CCN(Cc2ccc(Sc3ccc(Cl)cc3)c([N+](=O)[O-])c2)CC1	inactive		inactive	inactive	inactive	17.5% (active)		
O=C(NC(=S)NCCc1ccccc1)c1ccco1	inactive	inactive	inactive	inactive	inactive			

Structure (SMILES)	outcome [1]	outcome [2]	outcome [3]	outcome [4]	outcome [5]	potentiation [2]	potentiation [3]	activation [5]
O=C(O)/C=C/C(=O)c1ccc2c(c1)CCc1ccccc1-2	inactive	inactive	inactive	inactive	inactive			
N#Cc1ccccc1OCCN1C(=O)c2ccccc2C1=O	inactive	inactive	inactive	inactive	inactive			
Clc1ccc(Nc2ccc(Cl)nn2)cc1	inactive	inactive		inactive	inactive		147% (active)	
COc1cc(-c2noc(C)c2-c2ccc(N(C)C)nc2)cc(OC)c1OC	inactive	inactive	inactive	inactive	inactive			
O=C(CNS(=O)(=O)c1ccc([N+](=O)[O-])cc1)N/N=C\c1ccc(O)cc1	inactive			inactive	inactive	24% (active)	154% (active)	
COc1ccc(-c2nc(=S)c3c([nH]2)Oc2ccc(C)cc2C3)cc1O	inactive		inactive	inactive	inactive	28.5% (active)		
O=C(NC(=S)Nc1cccc(Cl)c1)c1cncc(Br)c1	inactive	inactive	inactive	inactive	inactive			
Fc1ccc(-n2cc(-c3ccccc3)c3c(=S)nc[nH]c32)cc1	inactive		inactive	inactive	inactive	108% (active)		
CCOC(=O)N1CCC(N2C(=O)c3ccc(C(=O)NCCC(C)C)cc3C2=O)CC1	inactive			inactive	inactive	69% (active)	150% (active)	
CC(=O)Nc1ccc(NC(=O)CSC2=NS(=O)(=O)c3cc(Cl)ccc3N2)cc1	inactive	inactive	inactive	inactive	inactive			
CCc1cc(=O)oc2cc(OC(C)C(=O)NCC(O)c3ccccc3)c(Cl)cc12 (stereo not given)	inactive	inactive	inactive	inactive	inactive			
Cc1c(C(=O)Nc2ccc(F)cc2)oc2ccc(S(=O)(=O)N3CC(C)CC(C)C3)cc12 (stereo not given)	inactive	inactive	inactive	inactive	inactive			
Cc1ccc(CNc2nc3c([nH]2)c(=O)n(C)c(=O)n3C)cc1	inactive	inactive	inactive	inactive	inactive			
Cn1cnc([N+](=O)[O-])c1S(=O)(=O)c1cccc(Cl)c1	inactive	inactive	inactive	inactive	inactive			
CCN(CC)S(=O)(=O)c1ccc(NC(=O)c2cccnc2Cl)c(NC(=O)c2cccnc2Cl)c1	inactive			inactive	inactive	43% (active)	242% (active)	
CCOC(=O)C1=C(CC)Nc2ccccc2N=C1NC(=O)CCNC(C)=O	inactive	inactive	inactive	inactive	inactive			
Cc1ccc(-c2noc(CNS(=O)(=O)c3ccccc3)n2)cc1	inactive	inactive	inactive	inactive	inactive			
COC(=O)CSc1nc(NC(C)C)nc(N(C)C)n1	inactive	inactive	inactive	inactive	inactive			
Cc1cccc(NC(=O)C2CCCN2S(=O)(=O)c2ccc(Cl)cc2)n1 (stereo not given)	inactive	inactive	inactive	inactive	inactive			
O=C(NNc1ncc(C(F)(F)F)cc1Cl)c1ccc(Cl)c(Cl)c1	inactive	inactive		inactive	inactive		198% (active)	
